# Assay outcomes as filed in PubChem BioAssay.
# LYPLA2 counter = counter-screen for PME1 inhibitors: inhibitors of human LYPLA2. recombinant LYPLA2, FP-Rh probe fluorescence polarization. inhibition, % at 5.9 µM. 320,000 tested, 0.38% active. AID 2177;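 active = inhibition above the screen-wide mean plus 3 SD, limit set per campaign, cut at about 26% in these data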;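 also: 0% = LYPLA2 with DMSO and 100% = wells lacking LYPLA2 enzyme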
# RBBP9 inh = inhibitors of human serine hydrolase RBBP9 | recombinant RBBP9, FP-Rh probe fluorescence polarization | inhibition, % at 7.94 µM | 220,000 tested, 0.2% active | AID 1515;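 active = inhibition above the campaign mean of all tested compounds plus 3 SD, cut at about 14% in these data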;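 also: plate controls were DMSO wells with RBBP9 for no effect and wells lacking RBBP9 protein for full effect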
# Target sequence (O75884 whole entry, looked up): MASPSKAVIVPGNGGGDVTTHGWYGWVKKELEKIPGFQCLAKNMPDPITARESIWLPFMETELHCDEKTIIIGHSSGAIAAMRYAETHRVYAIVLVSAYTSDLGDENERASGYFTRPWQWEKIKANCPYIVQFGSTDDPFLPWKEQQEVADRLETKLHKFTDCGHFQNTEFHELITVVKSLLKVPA
#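 Assay system: recombinant human RBBP9; Reagent: Serine-hydrolase probe FP-Rh, 375 nM pre-mixing; Doses: 7.94 µM single dose, 0.794% DMSO; Incubation: 30 min then 45 min, 25 °C; Detection: fluorescence polarization (mP), excitation 525 nm, emission 598 nm; Evaluation: percent inhibition from mP, scaled between DMSO and no-protein wells.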
# PME-1 primary = blocks human protein phosphatase methylesterase 1. Q9Y570. recombinant PME-1, FP-Rh probe fluorescence polarization. inhibition, % at 5.9 µM. 320,000 tested, 0.53% active. AID 2130;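 active = inhibition above the campaign mean of all compounds plus 3 SD, cut at about 26% in these data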;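 also: competitive labeling of PME-1 active site by serine hydrolase directed probe; 0% = PME-1 with DMSO and 100% = wells lacking PME-1 enzyme; inhibitors block probe labeling so polarization falls and inhibition rises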
# Target sequence (Q9Y570 whole entry, looked up): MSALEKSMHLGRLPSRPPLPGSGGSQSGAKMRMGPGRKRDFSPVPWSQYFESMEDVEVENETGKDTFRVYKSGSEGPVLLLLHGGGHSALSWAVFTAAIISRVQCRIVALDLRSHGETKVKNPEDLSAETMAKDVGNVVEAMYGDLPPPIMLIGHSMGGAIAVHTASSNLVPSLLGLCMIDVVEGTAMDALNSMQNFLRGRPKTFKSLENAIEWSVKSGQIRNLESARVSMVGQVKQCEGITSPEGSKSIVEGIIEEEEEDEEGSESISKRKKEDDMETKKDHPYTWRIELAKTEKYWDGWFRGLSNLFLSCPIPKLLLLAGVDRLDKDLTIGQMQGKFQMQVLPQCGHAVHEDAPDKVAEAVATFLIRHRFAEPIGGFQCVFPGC
# PAD4 FP inh = PAD4 (human) enzyme inhibition. recombinant PAD4, RCA probe fluorescence polarization. inhibition, % at 6.36 µM. 330,000 tested, 0.41% active. AID 485272;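 active = percent inhibition above a cutoff equal to the mean of all tested compounds plus 3 SD, cut at about 15% in these data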;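 also: 0% = PAD4 with RCA probe and DMSO and 100% = probe without PAD4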
# LYPLA1 inh = blocks human lysophospholipase 1, a PME1 counter-screen; O75608; recombinant LYPLA1, FP-Rh probe fluorescence polarization; inhibition, % at 5.9 µM; 320,000 tested, 0.16% active; AID 2174;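 active = inhibition above the mean of all tested compounds plus 3 SD, set per campaign, cut at about 14% in these data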;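 also: inhibitors block serine hydrolase probe labeling of LYPLA1 so polarization falls; 0% = enzyme with DMSO and 100% = wells lacking LYPLA1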
# Fam108B counter = blocks mouse Fam108B hydrolase in RBBP9 counter-screen; recombinant Fam108B, FP-Rh probe fluorescence polarization; inhibition, % at 9.51 µM; 300,000 tested, 0.33% active;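 active = inhibition above the screen mean inhibition plus 3 SD, computed separately per campaign, cut at about 18% in these data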;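 also: inhibitors lower polarization as less probe binds the enzyme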
# Fam108b inh conf = Fam108b (mouse) hydrolase inhibition, confirmation assay; 930 tested, 44% active; inhibition, % at 9.51 µM; recombinant Fam108b, FP-Rh probe fluorescence polarization; shares compounds with Fam108B counter;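 active = inhibition above a limit from the primary screen, the mean over all compounds plus 3 SD, cut at about 19% in these data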;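 also: 0% = median of active Fam108b wells and 100% = catalytically dead S170A mutant; inhibitors free the probe so polarization falls as inhibition rises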
# Fam108b inh = inhibits mouse Fam108b in gel-based ABPP | shares compounds with Fam108B counter | recombinant Fam108b, fluorophosphonate probe | inhibition, % at 20 µM | 260 tested, 44% active | AID 588649; in the data active = inhibition above about 40%
# * marks the source's active call; other numbers are inactive results; nt = no result shown. A selection: hits, their analogues and other compounds. The true share with any hit is near 1.3%.
SMILES,LYPLA2 counter,RBBP9 inh,PME-1 primary,PAD4 FP inh,LYPLA1 inh,Fam108B counter,Fam108b inh conf,others
Cc1c(Br)c(=O)oc2c(Br)c(O)ccc12,-5,3,-3,2,-1,1,nt,
COc1ccc(NC(=O)Nc2cccc([N+](=O)[O-])c2)cc1Cl,8,-7,42*,0,-6,32*,97*,Fam108b inh=10
O=C(COc1ccccc1)Nc1cc(S(=O)(=O)N2CCOCC2)ccc1N1CCCC1,-12,nt,-3,1,-5,nt,nt,
Cc1noc(C)c1C(=O)N1CCC(C(=O)c2ccccc2)CC1,3,-1,-3,6,1,-5,nt,
NS(=O)(=O)c1ccc(N/N=C/c2ccc(O)cc2O)c([N+](=O)[O-])c1,8,2,18,0,5,6,nt,
COc1ccc(Nc2nc(N)c(C(=O)c3ccc(F)cc3)s2)cc1,1,nt,11,-5,-1,50*,-4,
CCc1ccc(/C=N/NC(=O)C(=O)NCCCN2CCOCC2)cc1,-1,-6,-3,-7,-6,-3,nt,
COc1ccc(S(=O)(=O)N2CCOC23CCN(S(=O)(=O)c2c(C)cc(C)cc2C)CC3)cc1,-1,nt,0,-4,0,0,nt,
Brc1ccc(C2=Nc3cccc4cccc(c34)N2)o1,-1,-3,3,2,-4,19*,12,
COc1cccc(CN2CCNC(=O)C2CC(=O)NCc2cn3ccc(C)cc3n2)c1OC (configuration not stated),-5,5,-1,-3,-1,0,nt,
CCc1ccc(NS(=O)(=O)c2ccc(OC)c(C)c2)cc1,-2,3,14,-1,0,1,nt,
Cc1ccc(-c2ccc(/C=C3\C(=O)ON=C3c3ccccc3)o2)c([N+](=O)[O-])c1,6,-2,11,-6,6,22*,7,
Cc1[nH]n(-c2ccccc2)c(=O)c1N=Nc1ccc2c(c1)OCCO2,2,-8,4,3,2,-1,nt,
O=C(COC(=O)c1ccccc1C(=O)OCC(=O)NCCc1c[nH]c2ccccc12)NCCc1c[nH]c2ccccc12,-7,nt,9,4,-7,19*,11,
COc1cc(NCCCC(C)N)c2ncccc2c1 (configuration not stated),nt,-6,nt,nt,nt,nt,nt,
COC(=O)C1=CO[C@@H](O[C@@H]2O[C@H](CO)[C@@H](O)[C@H](O)[C@H]2O)C2C1C=C[C@@]2(O)CO (some centres not stated),nt,nt,nt,3,nt,nt,nt,
Cc1ccc(C(C)C)c(OCc2ccc(C(=O)N/N=C/c3ccc(O)cc3O)cc2)c1,2,0,35*,-2,-20,28*,9,
CCOC(=O)c1ccc2c(c1)C1C=CCC1C(C(=O)O)N2 (configuration not stated),4,7,-24,-1,-8,56*,33*,Fam108b inh=0
O=C(Nc1ccccc1F)Nc1ccccc1F,-3,0,-1,-2,-5,-2,nt,
Nc1c(S(=O)(=O)c2cccc(Cl)c2)c2nc3ccccc3nc2n1N=Cc1ccc(O)c(O)c1,nt,nt,nt,nt,nt,nt,nt,Fam108b inh=80*
Cc1cc(C)nc(SCc2ccc(C(=O)NN=Cc3cccc(O)c3O)cc2)n1,nt,nt,nt,nt,nt,nt,nt,Fam108b inh=90*
Cc1nc2scc(-c3ccccc3)c2c(=O)o1,7,-10,-2,-2,1,34*,61*,Fam108b inh=85*
N=C1/C(=C/c2ccc(-c3cccc(C(=O)O)c3)o2)C(=O)N=C2SC=C(c3ccccc3)N12,-21,-5,-12,-12,-18,37*,18*,
O=C(Nc1ccccc1C(=O)NCc1ccccc1)C1=CSCCO1,10,nt,0,0,-4,1,nt,
COCCNc1nc2nonc2nc1N(C)Cc1cccc2cnccc12,1,2,-5,-1,0,0,nt,
SMILES,LYPLA2 counter,RBBP9 inh,PME-1 primary,PAD4 FP inh,LYPLA1 inh,Fam108B counter,Fam108b inh conf,others
CNc1ccc(Br)cc(C(=O)/C=C/c2ccc3c(c2)OCO3)c1=O,11,4,3,-3,5,18*,6,
O=C(O)c1ccc(N/N=C/c2ccc(-c3ccc(Cl)cc3Cl)o2)cc1,10,-2,64*,-3,11,28*,23*,
CCC(Oc1ccccc1)C(=O)O/N=C(\N)c1ccc(OC)c(OC)c1 (configuration not stated),1,-5,-2,-4,-4,-4,nt,
Cc1ccc(/C=N/N2CCN(Cc3ccc(C)cc3)CC2)cc1,10,-1,2,5,4,0,nt,
N#CC/C(N)=N/Nc1nc2ccccc2nc1Cc1ccccc1,10,nt,33*,-6,-10,46*,24*,
COc1ccc(O)c(/C=N/NC(=S)Nc2cccc(S(=O)(=O)N(C)C)c2)c1,2,-8,53*,-1,-4,37*,-8,
Cc1ccc(S(=O)(=O)c2cnc(-c3ccccc3)nc2N2CCCCC2)cc1,-8,-10,-8,1,-4,-5,nt,
O=C(Nc1ccc(-c2csc(Nc3cccc(C(F)(F)F)c3)n2)cc1)c1cc([N+](=O)[O-])cc(C(F)(F)F)c1,-7,nt,1,-3,-5,41*,11,
Cc1c2cnn(-c3ccccc3)c(=O)c2c(C)n1CCCC(=O)NCCN1CCN(C)CC1,2,-10,0,3,0,-5,nt,
O=C(Nc1nc(-c2ccco2)c(-c2ccco2)s1)c1cnccn1,-4,nt,-3,-10,-3,25*,5,
CCCCCCCCCCCCCCCC[n+]1ccc(C=NO)cc1,nt,nt,nt,nt,nt,nt,nt,Fam108b inh=75*
O=C(O)C(S)C(S)C(=O)O (configuration not stated),5,nt,-4,2,-6,21*,13,
CCC(=O)Oc1ccc(C(=O)Nc2c[nH]c(=O)[nH]c2=O)cc1,-4,-6,-4,5,-2,3,nt,
CCCCNC(=O)CC1Nc2ccccc2NC1=O (configuration not stated),-6,-8,0,-5,1,-3,nt,
COc1ccc(Nc2nc(-c3cccs3)nc3ccccc23)cc1,0,-8,18,-1,-2,28*,-11,
C/C(=N\Nc1nc2ccccc2[nH]1)c1ccc(N2CCOCC2)cc1,3,2,-13,2,3,2,nt,
Cn1ccnc1SCC(=O)Nc1ccc2c(c1)OCO2,-3,-4,-5,-1,-1,1,nt,
CCOC(=O)[C@H]1[C@H]2COc3ccc(Cl)cc3[C@@H]2N2C(=O)CN(Cc3ccc(Cl)cc3)C(=O)[C@@]12C,-3,nt,2,-1,-1,nt,nt,
